Measurements of several laboratories.
Target: Serine/threonine-protein kinase pim-2 (PIM2, Homo sapiens, UniProt Q9P1W9)

SMILES | test | conditions | measurement | value
COc1cc(Nc2cnc(C#N)c(O[C@H](C)CN(C)C)n2)ncc1-c1cnn(C)c1 | enzyme activity, inhibitor, radiometric | 10 µM | remaining activity | 77%
O=C1NC(c2ccccn2)Sc2ccccc21 (stereo not shown) | cell-free assay, competition with immobilised ligand | 1 µM | remaining binding | 88%
Cc1ccc(NC(=O)c2ccc(C)c(C(F)(F)F)c2)cc1C#Cc1nn(C2CCC(O)CC2)c2ncnc(N)c12 (stereo not shown) | cell-free assay | 10 µM | remaining signal | 112%
COc1ccc2c(c1)O[C@@H](c1ccc(OC)c(OC)c1)C[C@H]2NC(=O)C1(c2ccc3c(c2)OC(F)(F)O3)CC1 | cell-free assay, competition with immobilised ligand | 1 µM | remaining binding | 100%
CCOc1cc(-c2nncn2C)ccc1Nc1ncc2cc(C)nc(NCC(C)(C)C)c2n1 | enzyme activity, inhibitor, FRET | 1 µM | inhibition | < 15%
CC(C)(C)c1nc(-c2cccc(NS(=O)(=O)c3c(F)cccc3F)c2F)c(-c2ccnc(N)n2)s1 | enzyme activity, inhibitor, radiometric | 1 µM | remaining activity | 77%
CNC(=O)c1cc(Oc2ccc(NC(=O)Nc3ccc(Cl)c(C(F)(F)F)c3)cc2)ccn1 | enzyme activity, inhibitor | 0.3 µM | inhibition | 6%
CS(=O)(=O)N1CCCC(NC(=O)[C@H](CCC2CCCCC2)NC(=O)c2ccc(CNc3ncnc4c3nnn4-c3ccccc3)cc2)C1 (stereo partly shown) | cell-free assay, competition with immobilised ligand | 0.1 µM | remaining binding | 88%
CC(C)(C)C(=O)c1sc(NC2CCCCC2)nc1N | enzyme activity, inhibitor | 10 µM | remaining activity | 109%
Cn1nc(C(F)(F)F)cc1-c1cnc(N2CCc3cc(S(=O)(=O)Nc4c(F)cc(Cl)cc4F)cc(N4CCCC4=O)c32)nc1 | cell-free assay, competition with immobilised ligand | 1 µM | remaining binding | 100%
Cc1cc(NC(=O)c2cccc3cc(-c4cccc5[nH]nc(N)c45)ccc23)ccc1F | enzyme activity, inhibitor | 0.1 µM | activity vs control | 87%
CC(C)(O)[C@H]1CC[C@H](Nc2ccc3ncc(-c4cccc(C(F)(F)F)c4)n3n2)CC1 | enzyme activity, inhibitor | 1 µM | remaining activity | 29.8%
CCCOc1ccc(OC)c(F)c1C(=O)c1ccc(C(=O)N[C@@H]2CNC[C@H]2NC(=O)c2ccc3[nH]ncc3c2)cc1 | enzyme activity, inhibitor | 10 µM | remaining activity | 101%
COc1cc(Cl)c(C(=O)N[C@@H](CN[C@H]2CC[C@@H](N)CC2)Cc2ccc(C#N)cc2)cc1-c1ccc(CN[C@H](C)c2ccc(C)cc2)o1 | enzyme activity, inhibitor | 1 µM | remaining activity | 92%
COc1cc2ncnc(Nc3ccc(Oc4ccccc4)cc3C)c2cc1OC | enzyme activity, inhibitor | 1 µM | inhibition | -2%
N#Cc1ccc(Nc2ccc3[nH]c(=O)[nH]c3c2)c(Cl)c1 | cell-free assay, competition with immobilised ligand | 1 µM | remaining binding | 83%

SMILES | test | conditions | measurement | value
Cc1ccc(NC(=O)c2ccc(CN3CCN(C)CC3)cc2)cc1Nc1nc(-c2cccnc2)cs1 | cell-free assay | 0.5 µM | remaining signal | 118%
O=C(CSc1nc2nccnc2c(=O)n1CCc1ccccc1)Nc1nccs1 | enzyme activity, inhibitor | 10 µM | inhibition | -5%
N#CCCc1ccc2c(c1)-c1[nH]c3ccc([N+](=O)[O-])cc3c1CC(=O)N2 | cell-free assay | 0.5 µM | remaining signal | 104%
FC(F)(F)Oc1cccc(-c2cnc3ccc(-c4ccncc4)nn23)c1 | enzyme activity, inhibitor, radiometric | 1 µM | activity vs control | 88%
O=C1NC(=O)c2cc(Nc3ccc(F)cc3)c(Nc3ccc(F)cc3)cc21 | cell-free assay | 0.5 µM | remaining signal | 98.6%
O=C(Nc1cnn(-c2csc(C(=O)NC3COC3)c2)c1)Nc1ccccc1Cl | enzyme activity, inhibitor | 5 µM | remaining activity | 96.4%
CC/C(=N\NC(=O)NCc1cccc(O)c1)c1ccc(O)c(C)c1O | enzyme activity, inhibitor | 0.1 µM | inhibition | -5%
Cn1c(=O)n(-c2ccc(C(C)(C)C#N)cc2)c2c3cc(-c4cnc5ccccc5c4)ccc3ncc21 | enzyme activity, inhibitor | 10 µM | remaining activity | 94%
CC(C)CC(=O)N1CCc2nc(-c3ccc(Br)cc3)nc(N(C)Cc3ccccc3)c2C1 | cell-free assay, competition with immobilised ligand | 0.1 µM | remaining binding | 100%
CCN(CC)CCNC(=O)c1c(C)[nH]c(/C=C2\C(=O)Nc3ccc(F)cc32)c1C | cell-free assay | 0.5 µM | remaining signal | 97.2%
CSc1nc(C)c(-c2ccnc(Nc3ccc(N4CCOCC4)cc3)c2)[nH]1 | enzyme activity, inhibitor | 10 µM | inhibition | -4.8%
CC(=O)N1CCC(c2ccc(C(=O)NC(=N)N)cc2C(F)(F)F)CC1 | cell-free assay, competition with immobilised ligand | 1 µM | remaining binding | 100%
COc1cc(/C=C/C(=O)CC(=O)/C=C/c2ccc(O)c(OC)c2)ccc1O | enzyme activity, inhibitor | 1 µM | activity vs control | 74%
O=C(Nc1cnn(-c2csc(C(=O)NC3COC3)c2)c1)Nc1c(F)cccc1Cl | enzyme activity, inhibitor | 5 µM | remaining activity | 129%
Cc1c(NC(=O)c2cc(C(N)=O)nc3cc(F)ccc23)c(C(F)(F)F)nn1Cc1ccc(C#N)cc1 | cell-free assay, competition with immobilised ligand | 1 µM | remaining binding | 94%
